For this experiment, the target named is Sonic hedgehog protein (Mus musculus, UniProt Q62226). Put plainly: Inhibition of SHH in mouse Shh-Light2 cells after 48 hrs by Gli1 reporter gene assay in presence of SAG. The gist of the method: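 Shh-Light II cells co-treated with the Hh activator SAG and inhibitor for 48 h. Cells washed with PBS and lysed, then firefly and constitutive Renilla luminescence read by dual-luciferase assay. IC50 from firefly/Renilla RLU/s plotted against concentration, Hill-slope non-linear regression. Highest concentration 5000 nM. 2–4 independent experiments, each in technical triplicate.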

The values that follow come from BindingDB's records for doi:10.1016/j.bmc.2009.06.008 (University of Leipzig, 2009).

SMILES strings stand for the structures.

Broadly, the IC50 is the midpoint of a concentration-inhibition curve. `CC1=C2C[C@H]3[C@@H](CC=C4C[C@@H](O)CC[C@@]43C)[C@@H]2CC[C@]12O[C@@H]1C[C@H](C)CN[C@H]1[C@H]2C`: the IC50 is 1.31 µM. Under `COc1ccccc1C(=O)Nc1ccc(Cl)c(-c2nc3ccccc3[nH]2)c1` [N-(3-(1H-Benzo[d]imidazol-2-yl)-4-chlorophenyl)-2-methoxybenzamide] stands 0.876 µM. For `CCOc1cc(C(=O)Nc2ccc(Cl)c(-c3nc4ccccc4[nH]3)c2)cc(OCC)c1OCC` [N-(3-(1H-Benzo[d]imidazol-2-yl)-4-chlorophenyl)-3,4,5-triethoxybenzamide] the value was 0.0979 µM. For the compound `COc1cc(C(=O)Nc2ccc(Cl)c(-c3nc4ccccc4[nH]3)c2)cc(OC)c1OC` [N-(3-(1H-Benzo[d]imidazol-2-yl)-4-chlorophenyl)-3,4,5-trimethoxybenzamide], the half-inhibitory concentration (IC50) is 0.0798 µM. For `O=C(Nc1ccc(Cl)c(-c2nc3ccccc3[nH]2)c1)c1cccc(C(F)(F)F)c1` [N-(3-(1H-Benzo[d]imidazol-2-yl)-4-chlorophenyl)-3-(trifluoromethyl)benzamide] the value was 0.119 µM.

In the case of `CN(C)c1ccc(C(=O)Nc2ccc(Cl)c(-c3nc4ccccc4[nH]3)c2)cc1` [N-(3-(1H-Benzo[d]imidazol-2-yl)-4-chlorophenyl)-4-(dimethylamino)benzamide], the half-maximal inhibitory concentration (IC50) came out at 0.19 µM. For `O=C(Nc1ccc(Cl)c(-c2nc3ccccc3[nH]2)c1)c1ccc(Cl)cc1` [N-(3-(1H-Benzo[d]imidazol-2-yl)-4-chlorophenyl)-4-chlorobenzamide] the value was 0.224 µM; for `N#Cc1ccc(C(=O)Nc2ccc(Cl)c(-c3nc4ccccc4[nH]3)c2)cc1` [N-(3-(1H-Benzo[d]imidazol-2-yl)-4-chlorophenyl)-4-cyanobenzamide], 0.185 µM; for `O=C(Nc1ccc(Cl)c(-c2nc3ccccc3[nH]2)c1)c1ccc(F)cc1` [N-(3-(1H-Benzo[d]imidazol-2-yl)-4-chlorophenyl)-4-fluorobenzamide], 0.251 µM. Under `COc1ccc(C(=O)Nc2ccc(Cl)c(-c3nc4ccccc4[nH]3)c2)cc1` [N-(3-(1H-Benzo[d]imidazol-2-yl)-4-chlorophenyl)-4-methoxybenzamide] stands 0.117 µM. For `O=C(Nc1ccc(Cl)c(-c2nc3ccccc3[nH]2)c1)c1ccccc1` [N-(3-(1H-Benzo[d]imidazol-2-yl)-4-chlorophenyl)-benzamide] the value was 0.163 µM; for `CCOc1cc(C(=O)Nc2cccc(-c3nc4ccccc4[nH]3)c2)cc(OCC)c1OCC` [N-(3-(1H-Benzo[d]imidazol-2-yl)phenyl)-3,4,5-triethoxybenzamide], 1.32 µM.
